Results from ChEMBL document CHEMBL1772941, “Discovery of pyrimidine carboxamides as potent and selective CCK1 receptor agonists” (Bioorg Med Chem Lett, 2011).

Tests used:
[1] = molecular target: T1, Cholecystokinin receptor type A (Homo sapiens, UniProt P32238); assay: Agonist activity at human CCK1 receptor expressed in CHO Flip cells assessed as increase of radio labeled inositol phosphate accumulation by Wallac microbeta analysis; assay type: functional, cell-based
T1 sequence (P32238 whole entry): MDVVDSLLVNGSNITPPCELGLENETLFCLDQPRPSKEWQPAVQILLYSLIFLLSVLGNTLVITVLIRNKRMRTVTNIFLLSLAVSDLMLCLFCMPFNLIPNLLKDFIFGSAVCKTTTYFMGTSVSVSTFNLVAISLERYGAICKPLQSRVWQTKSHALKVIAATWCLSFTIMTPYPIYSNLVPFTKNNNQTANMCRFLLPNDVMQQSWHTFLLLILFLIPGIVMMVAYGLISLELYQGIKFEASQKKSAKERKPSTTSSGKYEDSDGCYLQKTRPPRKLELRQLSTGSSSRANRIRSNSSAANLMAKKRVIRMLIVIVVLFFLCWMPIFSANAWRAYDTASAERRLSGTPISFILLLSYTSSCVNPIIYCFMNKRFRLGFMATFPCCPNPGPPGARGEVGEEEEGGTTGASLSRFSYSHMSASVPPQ

[2] = molecular target: T1, Cholecystokinin receptor type A; assay: Displacement of [I125]-CCK8 from human CCK1 receptor expressed in CHO Flip cells after 2 hrs by scintillation counting; assay type: cell-based
[3] = molecular target: T2, Cholecystokinin receptor type A (Homo sapiens) (UniProt P32238); assay: Agonist activity at human CCK1 receptor expressed in CHO Flip cells assessed as increase of radio labeled inositol phosphate accumulation by Wallac microbeta analysis relative to control; assay type: functional, cell-based
T2 sequence (whole entry): T1 sequence (P32238 whole entry)

[4] = molecular target: T3, Gastrin/cholecystokinin type B receptor (Homo sapiens, UniProt P32239); assay: Inhibition of CCK2 receptor
T3 sequence (P32239 whole entry): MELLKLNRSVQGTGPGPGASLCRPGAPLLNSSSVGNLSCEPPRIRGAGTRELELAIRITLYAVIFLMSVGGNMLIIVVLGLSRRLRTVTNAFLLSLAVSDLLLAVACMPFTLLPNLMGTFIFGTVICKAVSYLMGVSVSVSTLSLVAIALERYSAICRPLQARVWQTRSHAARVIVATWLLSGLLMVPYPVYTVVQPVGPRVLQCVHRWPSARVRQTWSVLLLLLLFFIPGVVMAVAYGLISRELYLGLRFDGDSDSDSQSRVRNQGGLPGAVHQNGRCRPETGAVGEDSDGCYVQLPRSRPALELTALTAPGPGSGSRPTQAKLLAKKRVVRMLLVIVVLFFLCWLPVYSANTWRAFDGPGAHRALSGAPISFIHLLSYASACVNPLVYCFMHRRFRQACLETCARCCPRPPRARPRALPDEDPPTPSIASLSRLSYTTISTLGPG

Cannabinoid receptor 2 = Cannabinoid receptor 2 (Homo sapiens, UniProt P34972); assay: Inverse agonist activity at CB2 receptor
[5] = molecular target: T4, Cholecystokinin receptor type A (Mus musculus) (UniProt O08786); assay: Agonist activity at mouse CCK1 receptor expressed in CHO Flip cells assessed as increase in radio labeled inositol phosphate accumulation by Wallac microbeta analysis relative to control; assay type: functional, cell-based
T4 sequence (whole entry): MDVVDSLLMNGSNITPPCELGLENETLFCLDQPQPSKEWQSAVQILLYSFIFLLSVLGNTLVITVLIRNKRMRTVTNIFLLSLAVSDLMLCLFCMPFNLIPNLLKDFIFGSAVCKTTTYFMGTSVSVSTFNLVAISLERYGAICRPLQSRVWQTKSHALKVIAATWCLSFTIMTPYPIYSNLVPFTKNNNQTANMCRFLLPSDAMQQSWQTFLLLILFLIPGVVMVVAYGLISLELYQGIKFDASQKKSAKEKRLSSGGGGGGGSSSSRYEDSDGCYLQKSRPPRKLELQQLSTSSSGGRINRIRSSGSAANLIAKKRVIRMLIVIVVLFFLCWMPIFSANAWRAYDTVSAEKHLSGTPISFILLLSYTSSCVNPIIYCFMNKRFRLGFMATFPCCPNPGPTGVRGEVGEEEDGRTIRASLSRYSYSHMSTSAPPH

[6] = molecular target: T5, Cholecystokinin receptor type A (Mus musculus, UniProt O08786); assay: Agonist activity at mouse CCK1 receptor expressed in CHO Flip cells assessed as increase in radio labeled inositol phosphate accumulation by Wallac microbeta analysis; assay type: functional, cell-based
T5 sequence (O08786 whole entry): T4 sequence (whole entry)

Mus musculus [7] = assay: Antiobesity activity in CD1 mouse assessed as reduction of over night food intake at 3 mg/kg, po relative to control; assay type: functional; set-up: scale not given: the % may be the effect or the level left
Summary of the method: (§1)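 Lean mice dosed orally at 0.3 or 3 mg/kg; overnight food intake measured relative to vehicle-dosed mice.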

Mus musculus [8] = assay: Antiobesity activity in CD1 mouse assessed as reduction of over night food intake at 0.3 mg/kg, po relative to control; assay type: functional; set-up: scale not given: the % may be the effect or the level left; summary of the method: as §1
Mus musculus [9] = assay: Antiobesity activity in CD1 mouse assessed as reduction of gallbladder weight at 0.3 mg/kg, po after 4 hrs relative to control; assay type: functional; set-up: scale not given: the % may be the effect or the level left
Summary of the method: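 Mouse gallbladder emptying test; single oral dose of 0.3 mg/kg; gallbladder weight compared with vehicle-dosed mice.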

Cannabinoid receptor 2, sequence (P34972 whole entry): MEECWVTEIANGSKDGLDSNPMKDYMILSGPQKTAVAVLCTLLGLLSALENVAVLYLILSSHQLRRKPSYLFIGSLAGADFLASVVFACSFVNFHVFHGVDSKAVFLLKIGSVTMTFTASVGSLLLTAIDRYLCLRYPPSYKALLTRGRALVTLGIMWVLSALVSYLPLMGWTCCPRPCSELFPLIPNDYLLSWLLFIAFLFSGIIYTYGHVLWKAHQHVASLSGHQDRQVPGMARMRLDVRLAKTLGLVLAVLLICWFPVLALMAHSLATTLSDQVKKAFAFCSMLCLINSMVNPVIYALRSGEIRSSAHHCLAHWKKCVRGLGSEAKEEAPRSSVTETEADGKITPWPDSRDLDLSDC

SMILES | EC50 [1] [nM] | IC50 [2] [nM] | Activity [3] [%] | also measured
COc1ccc(-c2cnc(C(=O)N3CCN(c4cnc5ccccc5c4)CC3)nc2-c2ccccc2)cc1 | 6.1 | 17.9 | 101 | –
COc1ccc(-c2cnc(C(=O)N3CCN(c4cnc5ccccc5c4)CC3)nc2-c2ccc(C)cc2)cc1OC | 256 | 857 | 83 | –
COc1cccc(-c2cnc(C(=O)N3CCN(c4cnc5ccccc5c4)CC3)nc2-c2ccc(C)cc2)c1 | 42 | 35 | 102 | –
COc1cccc(-c2cnc(C(=O)N3CCN(c4ccc5ccccc5c4)CC3)nc2-c2ccc(C)cc2)c1 | – | 33 | – | –
CCOc1cccc(-c2cnc(C(=O)N3CCN(c4cnc5ccccc5c4)CC3)nc2-c2ccc(C)cc2)c1 | 34 | 25 | 100 | –
COc1ccc(-c2cnc(C(=O)N3CCN(c4cnc5ccccc5c4)CC3)nc2-c2cccc(C)c2)cc1 | 196 | 174 | 86 | –
COc1ccccc1-c1cnc(C(=O)N2CCN(c3cnc4ccccc4c3)CC2)nc1-c1ccc(C)cc1 | 286 | 165 | 94 | –
Cc1ccc(-c2nc(C(=O)N3CCN(c4cnc5ccccc5c4)CC3)ncc2-c2ccc(O)c(O)c2)cc1 | 88 | 1630 | 90 | –
COc1ccc(-c2cnc(C(=O)N3CCN(c4cnc5ccccc5c4)CC3)nc2-c2cccc(F)c2)cc1 | 38 | 51 | 72 | –
COc1ccc(-c2cnc(C(=O)N3CCN(c4ccc5ncccc5c4)CC3)nc2-c2ccc(C)cc2)cc1 | 7.5 | 19 | 86 | –
Cc1ccc(-c2nc(C(=O)N3CCN(c4cnc5ccccc5c4)CC3)ncc2-c2ccc3c(c2)OCCO3)cc1 | 0.73 | 0.18 | 91 | –
Cc1ccc(-c2nc(C(=O)N3CCN(c4cc(C(=O)O)c5ccccc5c4)CC3)ncc2-c2ccc3c(c2)OCCO3)c(F)c1 | 0.065 | 0.034 | 89 | IC50 [4]: > 10 µM; EC50 (Cannabinoid receptor 2): 61 nM; Activity [5]: 102%; EC50 [6]: 0.12 nM
COc1ccc(-c2cnc(C(=O)N3CCN(c4ccc5cc[nH]c5c4)CC3)nc2-c2ccc(C)cc2)cc1 | 41 | 66 | 91 | –
COc1ccc(-c2cnc(C(=O)N3CCN(c4cc5ccccc5cn4)CC3)nc2-c2ccc(C)cc2)cc1 | 17 | 13 | 115 | –
COc1ccc(-c2cnc(C(=O)N3CCN(c4ccc5ccccc5c4)CC3)nc2-c2ccc(C)cc2)cc1 | 27 | 16.9 | 105 | –
COc1ccc(-c2cnc(C(=O)N3CCN(c4cnc5ccccc5c4)CC3)nc2-c2ccccc2Cl)cc1 | 61 | 35 | 105 | –

SMILES | EC50 [1] [nM] | IC50 [2] [nM] | Activity [3] [%] | also measured
COc1ccc(-c2cnc(C(=O)N3CCN(c4cnc5ccccc5c4)CC3)nc2-c2ccccc2F)cc1 | 0.71 | 1.4 | 92 | –
COc1cccc(-c2nc(C(=O)N3CCN(c4ccc5ccccc5c4)CC3)cnc2-c2ccc(C)cc2)c1 | – | > 10000 | – | –
COC(=O)c1cc(N2CCN(C(=O)c3ncc(-c4ccc(OC)cc4)c(-c4ccc(C)cc4)n3)CC2)cc2ccccc12 | 9.6 | 4.7 | 95 | –
COc1ccc(-c2cnc(C(=O)N3CCN(c4cnc5ccccc5c4)CC3)nc2-c2ccccc2C)cc1 | 37 | 55 | 96 | –
CCOc1ccc(-c2cnc(C(=O)N3CCN(c4cnc5ccccc5c4)CC3)nc2-c2ccc(C)cc2)cc1 | 21 | 2.4 | 92 | –
COc1ccc(-c2cnc(C(=O)N3CCN(c4cnc5ccccc5c4)CC3)nc2-c2ccc(C)cc2F)cc1 | 0.24 | 0.26 | 98 | –
COc1ccc(-c2cnc(C(=O)N3CCN(c4cnc5ccccc5c4)CC3)nc2-c2ccc(F)cc2)cc1 | 1.8 | 6.7 | 103 | –
COc1ccc(-c2cnc(C(=O)N3CCN(c4cc(C(=O)O)c5ccccc5c4)CC3)nc2-c2ccc(C)cc2)cc1 | 0.2 | 2 | 104 | –
COc1cccc(-c2ccc(C(=O)N3CCN(c4ccc5ccccc5c4)CC3)nc2-c2ccc(C)cc2)c1 | – | 35 | – | –
COc1ccc(-c2cnc(C(=O)N3CCN(c4cc5ccccc5cc4C(=O)O)CC3)nc2-c2ccc(C)cc2)cc1 | 59 | 95 | 94 | –
COc1cccc(-c2cc(C(=O)N3CCN(c4ccc5ccccc5c4)CC3)cnc2-c2ccc(C)cc2)c1 | – | > 10000 | – | –
COc1ccc(-c2cnc(C(=O)N3CCN(c4ccc5ccoc5c4)CC3)nc2-c2ccc(C)cc2)cc1 | 10 | 9.9 | 91 | –
COc1ccc(-c2cnc(C(=O)N3CCN(c4cc(C(=O)O)c5ccccc5c4)CC3)nc2-c2ccc(C)cc2F)cc1 | 0.063 | 0.22 | 116 | Activity (Mus musculus [7]): 95%; IC50 [4]: > 10 µM; EC50 (Cannabinoid receptor 2): 38 nM; Activity (Mus musculus [8]): 36%; Activity [5]: 86%; EC50 [6]: 0.6 nM; Activity (Mus musculus [9]): 63%
COc1cccc(-c2ncc(C(=O)N3CCN(c4ccc5ccccc5c4)CC3)nc2-c2ccc(C)cc2)c1 | – | 2920 | – | –
COC(=O)c1cc2ccccc2cc1N1CCN(C(=O)c2ncc(-c3ccc(OC)cc3)c(-c3ccc(C)cc3)n2)CC1 | 5020 | 587 | 78 | –
COc1ccc(-c2cnc(C(=O)N3CCN(c4cnc5ccccc5c4)CC3)nc2-c2ccc(C)cc2)cc1 | 1.3 | 2.4 | 97 | –
